Measured values as given in ChEMBL document CHEMBL1629563, “Pharmacokinetic and safety evaluation of BILR 355, a second-generation nonnucleoside reverse transcriptase inhibitor, in healthy volunteers” (Antimicrob Agents Chemother, 2008).

Key:
[1] = Renal clearance in healthy human at 5 mg, po administered as single dose by high-pressure liquid chromatography-tandem mass spectrometry/mass spectrometry method; type: ADME, organism-based, Kidney; settings: in vivo, read-out: CL_renal (converted)
[2] = Apparent oral clearance in healthy human at 87.5 mg, po administered as single dose coadministered with 100 mg of ritonavir; type: ADME, organism-based; settings: in vivo
Outline: (§1)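 Healthy male volunteers, fasted. Ritonavir 100 mg given 10 h before and again together with single oral BILR 355 in PEG solution. EDTA plasma sampled predose to 144 h. LC-MS/MS assay after protein precipitation. Noncompartmental analysis, AUC by linear up/log down trapezoidal rule; Vss = CL/F·(MRTp.o. − 1/Ka).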

[3] = system: Homo sapiens; test: Toxicity in healthy human assessed as occurrence of diarrhea at 50 mg, po administered as single dose coadministered with 100 mg of ritonavir; type: organism-based; settings: in vivo
[4] = system: Homo sapiens; test: Toxicity in healthy human assessed as occurrence of maculopapular rash at 25 mg, po administered as single dose coadministered with 100 mg of ritonavir; type: organism-based; settings: in vivo
[5] = system: Homo sapiens; test: Toxicity in healthy human assessed as occurrence of palpitations at 1 mg, po administered as single dose relative to control; type: organism-based; settings: in vivo
[6] = system: Homo sapiens; test: Toxicity in healthy human assessed as occurrence of flatulence at 50 mg, po administered as single dose relative to control; type: organism-based; settings: in vivo
[7] = system: Homo sapiens; test: Toxicity in healthy human assessed as occurrence of maculopapular rash at 62.5 mg, po administered as single dose coadministered with 100 mg of ritonavir; type: organism-based; settings: in vivo
[8] = system: Homo sapiens; test: Toxicity in healthy human assessed as occurrence of maculopapular rash at 75 mg, po administered as single dose coadministered with 100 mg of ritonavir; type: organism-based; settings: in vivo
[9] = AUC (0 to last) in healthy human at 50 mg, po administered as single dose coadministered with 100 mg of ritonavir; type: ADME, organism-based; parameters: dose 50 mg, time 0 - last, route oral; settings: plasma; outline: as §1
[10] = system: Homo sapiens; test: Toxicity in healthy human assessed as occurrence of vomiting at 75 mg, po administered as single dose relative to control; type: organism-based; settings: in vivo
[11] = system: Homo sapiens; test: Toxicity in healthy human assessed as occurrence of frequent bowel movements at 100 mg, po administered as single dose relative to control; type: organism-based; settings: in vivo
[12] = system: Homo sapiens; test: Toxicity in healthy human assessed as occurrence of nausea at 50 mg, po administered as single dose relative to control; type: organism-based; settings: in vivo
[13] = system: Homo sapiens; test: Toxicity in healthy human assessed as occurrence of nausea at 12.5 mg, po administered as single dose relative to control; type: organism-based; settings: in vivo
[14] = Apparent oral clearance in high fat fed healthy human at 50 mg, po administered as single dose coadministered with 100 mg of ritonavir; type: ADME, organism-based; settings: in vivo
Outline: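 Fed cohort of 6 healthy men given an FDA-type high-fat breakfast (about 150, 250 and 500 to 600 cal from protein, carbohydrate and fat) 30 min before dosing. Ritonavir 100 mg given 10 h earlier and again with the single oral dose in PEG solution. Plasma sampled to 144 h, LC-MS/MS, noncompartmental analysis.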

[15] = system: Homo sapiens; test: Toxicity in healthy human assessed as occurrence of constipation at 50 mg, po administered as single dose relative to control; type: organism-based; settings: in vivo
[16] = Half life in healthy human at 87.5 mg, po administered as single dose coadministered with 100 mg of ritonavir; type: ADME, organism-based; settings: in vivo
[17] = Renal clearance in healthy human at 75 mg, po administered as single dose coadministered with 100 mg of ritonavir by high-pressure liquid chromatography-tandem mass spectrometry/mass spectrometry method; type: ADME, organism-based, Kidney; settings: in vivo, read-out: CL_renal (converted)
[18] = Drug excretion in healthy human urine assessed as unchanged drug at 75 mg, po administered as single dose by high-pressure liquid chromatography-tandem mass spectrometry/mass spectrometry method; type: ADME, organism-based; settings: read-out: Drug uptake
Outline: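 Urine was collected by weight after one oral dose of BILR 355 in PEG solution in fasted healthy males. Intervals were predose blank, 0-6, 6-24 and 24-72 h, with the bladder voided before each. Aliquots were stored at −20°C and assayed by LC-MS/MS. fe = amount of unchanged drug excreted (Ae) as a percentage of the administered dose.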

[19] = system: Homo sapiens; test: Ratio of Cmax in human at 50 mg, po in presence of 100 mg of ritonavir to Cmax in human at 50 mg, po; type: ADME, organism-based; settings: in vivo
[20] = Apparent oral clearance in healthy human at 25 mg, po administered as single dose coadministered with 100 mg of ritonavir; type: ADME, organism-based; settings: in vivo; outline: as §1
[21] = Tmax in healthy human at 50 mg, po administered as single dose; type: ADME, organism-based; settings: in vivo
[22] = system: Homo sapiens; test: Toxicity in healthy human assessed as occurrence of flatulence at 12.5 mg, po administered as single dose relative to control; type: organism-based; settings: in vivo
[23] = system: Homo sapiens; test: Toxicity in healthy human assessed as occurrence of fatigue at 62.5 mg, po administered as single dose coadministered with 100 mg of ritonavir; type: organism-based; settings: in vivo
[24] = Apparent volume of distribution in terminal phase in healthy human at 37.5 mg, po administered as single dose coadministered with 100 mg of ritonavir; type: ADME, organism-based; settings: in vivo, read-out: Vz/F
Outline: (§2)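 Healthy male volunteers, fasted overnight, got one oral dose of BILR 355 in PEG solution with 200 ml water. Ritonavir 100 mg was given 10 h before and again with the dose. Plasma was sampled (EDTA) from predose to 144 h and assayed by validated LC-MS/MS. Cmax and Vz/F came from noncompartmental analysis. Vss/F = CL/F·(MRTp.o. − 1/Ka), with Ka from compartmental modelling.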

[25] = Apparent volume of distribution in terminal phase in healthy human at 25 mg, po administered as single dose; type: ADME, organism-based; settings: in vivo, read-out: Vz/F
Outline: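 Single fasting oral dose of BILR 355 in PEG solution with 200 ml tap water, given to healthy males. Standard breakfast came 60-90 min after the dose. EDTA plasma was sampled predose to 144 h, stored below −18°C and assayed by LC-MS/MS after protein precipitation. Noncompartmental analysis gave Vz/F. Vss/F = CL/F·(MRTp.o. − 1/Ka), with Ka from compartmental modelling.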

[26] = system: Homo sapiens; test: Toxicity in healthy human assessed as occurrence of palpitations at 5 mg, po administered as single dose relative to control; type: organism-based; settings: in vivo
[27] = AUC (0 to infinity) in healthy human at 75 mg, po administered as single dose coadministered with 100 mg of ritonavir; type: ADME, organism-based; parameters: dose 75 mg, route oral, time infinity; settings: plasma; outline: as §1
[28] = system: Homo sapiens; test: Toxicity in healthy human assessed as occurrence of headache at 100 mg, po administered as single dose relative to control; type: organism-based; settings: in vivo
[29] = Apparent volume of distribution at steady state in healthy human at 5 mg, po administered as single dose coadministered with 100 mg of ritonavir; type: ADME, organism-based; settings: in vivo, read-out: Vss/F; outline: as §2
[30] = Tmax in healthy human at 25 mg, po administered as single dose coadministered with 100 mg of ritonavir; type: ADME, organism-based; settings: in vivo
[31] = Renal clearance in healthy human at 12.5 mg, po administered as single dose by high-pressure liquid chromatography-tandem mass spectrometry/mass spectrometry method; type: ADME, organism-based, Kidney; settings: in vivo, read-out: CL_renal (converted)

CCN1c2ncc(CCOc3cc[n+]([O-])c4ccccc34)cc2C(=O)N(C)c2cccnc21 [BILR 355]
CL renal [1]: 4.52 mL/min | CL/F [2]: 138 mL/min | Activity [3]: 0% | Activity [4]: 16.7% | Activity [5]: 0% | Activity [6]: 0% | Activity [7]: 0% | Activity [8]: 0% | AUC(0-t) [9]: 6540 ng·h/mL | Activity [10]: 0% | Activity [11]: 0% | Activity [12]: 0% | Activity [13]: 0% | CL/F [14]: 104 mL/min | Activity [15]: 0% | half-life [16]: 9.61 h | CL renal [17]: 5.85 mL/min | dose excreted [18]: 0.602% | Ratio [19]: 2.9 | CL/F [20]: 98 mL/min | Tmax [21]: 0.667 h | Activity [22]: 0% | Activity [23]: 0% | Vd/F [24]: 104 L | Vd/F [25]: 1040 L | Activity [26]: 0% | AUC(0-inf) [27]: 12300 ng·h/mL | Activity [28]: 0% | Vd/F [29]: 166 L | Tmax [30]: 1.75 h | CL renal [31]: 6.85 mL/min
